Screening data as filed in PubChem.
Mdm2 ligase inh – Mdm2 E3 ligase (human) inhibition. Q00987. cell-based MDM2 ubiquitination luciferase reporter, 2 h; 0 = plate control, 100 = twice control, blank-subtracted. signal enhancement, % at 5 µM. hit rate 0.11% among 210,000;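 active = signal enhancement of 30% or more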;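 also: luminescence tracks abundance of the self-degrading MDM2-luciferase fusion protein; higher signal means inhibition of MDM2 E3 ligase activity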
Target sequence (Q00987 whole entry, looked up, the tested form may be a part): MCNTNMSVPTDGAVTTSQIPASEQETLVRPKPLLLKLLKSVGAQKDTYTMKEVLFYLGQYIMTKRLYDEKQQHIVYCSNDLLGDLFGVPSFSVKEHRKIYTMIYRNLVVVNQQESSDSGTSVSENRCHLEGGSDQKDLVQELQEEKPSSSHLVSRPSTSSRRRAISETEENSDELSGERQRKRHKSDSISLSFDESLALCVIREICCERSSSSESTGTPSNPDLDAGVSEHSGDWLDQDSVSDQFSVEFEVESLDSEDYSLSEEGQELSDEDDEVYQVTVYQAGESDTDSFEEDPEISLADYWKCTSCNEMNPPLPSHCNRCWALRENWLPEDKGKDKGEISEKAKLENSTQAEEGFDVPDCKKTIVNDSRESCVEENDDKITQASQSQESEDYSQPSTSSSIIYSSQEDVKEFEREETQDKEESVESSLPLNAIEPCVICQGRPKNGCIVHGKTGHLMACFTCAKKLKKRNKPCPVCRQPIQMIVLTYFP
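Test system: stable mammalian line carrying autodegrading MDM2–luciferase fusion reporter; quantity: 2000 cells in each well; times: 4 h cell settling then 2 h compound exposure, 37 °C; detection: luminescence with SteadyLite reagent, 15 min at room temperature; evaluation: percent signal gain over controls, blank-subtracted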
Mdm2 MdmX PPI – inhibitors of human Mdm2/MdmX interaction; O15151+Q00987; hit rate 3% among 330,000; SaOS-2 split-luciferase Mdm2/MdmX complementation, luminescence; inhibition, % at 8 µM;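 active = inhibition of at least 50% at 8 µM in the primary screen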
XBP1 UPR activ – activators of adaptive arm of unfolded protein response (XBP1); CHO-XBP1 luciferase reporter, IRE1-XBP1 UPR activation, luminescence; percent of tunicamycin response, DMSO as zero; activation, % at 20 µM; hit rate 0.33% among 330,000;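 active = versus positive control, 20 µM dose yields 30% or more activation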
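Signal: luciferase luminescence; Assay system: CHO-XBP1 luciferase reporter cells; Amount: one thousand reporter cells per well; Dosing: 20 µM single concentration, DMSO 1%; Benchmarks: high control tunicamycin 10 µg/mL final, low control DMSO vehicle only; Schedule: 6 h compound exposure at 37 °C, 5% CO2; Evaluation: percent activation relative to tunicamycin reference.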
UPR CHOP act – activators of apoptotic arm of unfolded protein response (CHOP) | CHO-CHOP luciferase reporter, UPR activation, luminescence; percent of tunicamycin response over DMSO baseline | activation, % at 10 µM | AID 449763 | hit rate 0.34% among 330,000;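 active = at 10 µM dose, activation of 40% or more, normalized to positive control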
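System: CHO-CHOP luciferase reporter cell line | Buffer or medium: F12 medium containing 10% fetal bovine serum | Doses: One dose, 10 µM in 0.5% DMSO | Times: 6 h compound exposure at 37 °C after overnight seeding | Signal: Luciferase luminescence | Read-out: % activation vs tunicamycin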
Beta2AR agonist – agonists of human beta-2 adrenergic receptor inducing internalization | response, % (test concentration not listed) | Am2.2-beta2AR cells, FAP receptor internalization, flow cytometry | hit rate 0.43% among 340,000 | AID 504454;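 active = response above a set limit, near 3 SD of response in nonfluorescent compounds, cut at about 42% in these data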
Dynein cargo inh – blocks dynein driven cargo transport along microtubules. 3617.4 mouse cells, GR-EGFP nuclear translocation imaging; test concentration mostly 20 µM; stimulated with dexamethasone, 1 µM; active compounds read low. AID 1381. z-score, hits read low. hit rate 0.47% among 220,000;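 active = plate z-score of nuclear minus cytoplasmic receptor signal below a set negative limit, without overly bright fluorescence or cell loss, cut at about -3.5 in these data, passing the limit was not always enough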;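 also: z-score of nuclear minus cytoplasmic ring GR-EGFP intensity difference per well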
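medium = tetracycline-free induction medium containing charcoal-stripped FBS | probe or stimulus = dexamethasone, 1.0 µM final | timing = 48 h induction, then 1 h compound, then 30 min agonist, 37 °C | detection = automated 10x imaging of fixed Hoechst-stained cells | read-out basis = nuclear versus cytoplasmic GR-EGFP signal, averaged per well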
Mdm2 MdmX conf – confirmation of human Mdm2/MdmX interaction inhibitors; shares compounds with Mdm2 MdmX PPI; Mdm2-MdmX binding, luminescent assay; inhibition, % at 8 µM; hit rate 55% among 10,000; in the data active = inhibition above about 40%
FLuc counter – full-length luciferase inhibition in Mdm2/MdmX counter-screen; shares compounds with Mdm2 MdmX PPI; SaOS-2 full-length luciferase counterscreen, luminescence; inhibition, % at 8 µM; hit rate 77% among 6,200; AID 504607;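 active = mean inhibition at 8 µM reaching about 37%, which flags the compound as non-specific, limit read from the data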;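 also: p53-null SaOS-2 cells with luciferase driven by a doxycycline-inducible promoter; compound on cells about two nights before reading with doxycycline added after day one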
A number is an active result; 0 = inactive; - = no result given. This is a sample that favours compounds with a hit; in the whole collection about 3.7% have one here.

SMILES	Mdm2 ligase inh	Mdm2 MdmX PPI	XBP1 UPR activ	UPR CHOP act	Beta2AR agonist	Dynein cargo inh	Mdm2 MdmX conf	FLuc counter
CCOC(=O)c1[nH]c(C=O)c(C(=O)OCC)c1C	0	65	0	0	0	0	59	71
COc1cc(C(=O)Oc2cc(N)n(S(=O)(=O)c3ccccc3)n2)cc(OC)c1OC	-	0	0	0	0	-	-	-
Cc1ccc(S(=O)(=O)Nc2ccc3c4c(cccc24)CC3)c(C)c1	-	70.7	0	0	0	0	60.4	53.4
NC(N)=N/N=C/c1ccc2cccc(OCc3ccccc3)c2n1	0	50.9	0	0	0	0	60.0	81.2
Cc1ccc(C(=O)NCC(c2ccc(F)cc2)N2CCOCC2)s1 (stereo unspecified)	-	0	0	0	0	-	-	-
COc1cccc(/C=N/Nc2cc(-n3nc(C)cc3-c3ccccc3)ncn2)c1O	0	58.5	0	0	0	0	77.7	50.2
COc1cc2cc(-c3ccc(OC)c(OC)c3C)nc(N)c2cc1OC	-	94	0	0	0	-	70	62
COc1cccc(/C=C2\NC(=O)NC2=O)c1O	-	0	0	0	0	-	-	-
CCCCCN=C(N)N/N=C/c1c[nH]c2ccc(OC)cc12	-	99	0	0	47	-	98	0
CCOC(=O)c1sc(NC(=O)c2ccc(Cl)s2)cc1C	0	0	0	0	0	0	-	-
Cc1cc(N)ncc1[N+](=O)[O-]	-	-	-	-	0	-	-	-
O=C(OCC(=O)N1CCN(C(=O)c2ccco2)CC1)c1cc(-c2ccco2)nc2ccccc12	0	0	0	0	0	0	-	-
CCCN(CCC)c1nc(-c2ccccn2)nc2ccccc12	-	83	0	69	0	-	85	0
C[C@H](CO)N1C[C@H](C)[C@H](CN(C)Cc2ccc(-c3ccccc3)cc2)Oc2ccc(NS(=O)(=O)c3ccccc3)cc2CC1=O	-	85	0	0	0	-	0	-
COc1ccc(S(=O)(=O)Nc2cc(C(C)C)c(O)cc2C)cc1	0	0	0	0	0	0	-	-
CCCCc1cc(=O)oc2c(CN(C)C)c(O)ccc12	0	0	0	0	0	0	-	-
COc1cc(NC(=O)c2cccc(F)c2)ccc1NC(=O)c1cc2ccccc2o1	-	87	0	0	0	-	62	86
O=C(N/N=C/c1c(-c2ccccc2)[nH]c2ccccc12)c1cccnc1	-	52	0	0	0	0	53	68
Cc1cc(C(=O)CN2C(=O)C(=O)N(CCC3=CCCCC3)C2=O)c(C)n1C	-	0	0	0	0	-	-	-
NNC(=O)c1[nH]c2ccc(Cl)cc2c1-c1ccccc1	0	53	0	0	0	0	0	-
CNC[C@H](CC1CCCCC1)NC[C@H](CO)NCC1(c2ccccc2)CC1	-	86	0	0	0	-	58	45
CN(C)C(CNC(=O)C1CCN(S(=O)(=O)c2ccccc2C(F)(F)F)CC1)Cc1ccccc1 (stereo unspecified)	-	0	0	0	0	-	-	-
O=C(CSc1nncn1-c1ccccc1F)NC1CC1	-	0	0	0	0	-	-	-
O=S(=O)(Nc1ccc(-c2ccc3nncn3n2)cc1)c1cccc(F)c1	-	0	0	0	0	-	-	-
CCOc1cc(CNCCO)cc(Br)c1OCc1ccc(Cl)cc1	0	80	0	0	0	0	0	-
SMILES	Mdm2 ligase inh	Mdm2 MdmX PPI	XBP1 UPR activ	UPR CHOP act	Beta2AR agonist	Dynein cargo inh	Mdm2 MdmX conf	FLuc counter
O=C(CSCC(=O)Nc1nc(-c2ccc3c(c2)OCO3)cs1)Nc1nccs1	0	0	0	0	0	0	-	-
CCOC(=O)c1sc(NC(=O)c2cc(-c3ccccc3)nc3ccccc23)c(C#N)c1C	0	94	0	0	0	0	91	47
Cc1cc(C)c(C(=O)NCCCN2CCOCC2)c(C)c1	-	0	0	0	0	-	-	-
CCc1ccc(N=C2N=C(N)c3ccccc32)cc1	0	55.2	0	0	0	0	0	-
CCN(CC)CCCn1c2c(c(SCC(=O)Nc3nc4ccccc4s3)nc1=O)CCC2	-	0	0	0	0	-	-	-
COc1ccc(C(=O)c2c(C)c3cc(C)ccc3n2CC(O)CN2CCOCC2)cc1 (stereo unspecified)	0	0	0	0	0	0	-	-
COc1ccc(S(=O)(=O)N2CCN(CCCOc3ccc(F)cc3)CC2)cc1OC	-	0	0	0	0	-	-	-
COc1cc(OC)cc(-c2sc3ccc(OC)cc3c2C#CC2(N)CCCCC2)c1	-	96	0	0	0	-	0	-
CCCCCCCCCCC[N+](C)(C)CC/C=C1/c2ccccc2Sc2ccc(Cl)cc21	-	77.8	0	0	0	-	68.6	0
O=C(Nc1cccnc1)c1cc2cc(Br)ccc2o1	-	0	0	0	0	-	-	-
O=S(=O)(c1ccc(-c2ccccc2)cc1)N1CCCCC1	-	0	0	0	0	-	-	-
O=C(CCC(=O)N1CCOc2ccccc21)NCc1cccnc1	-	0	0	0	0	-	-	-
CC(C)n1cc(CN2CCCC(C(=O)Nc3cccc(-c4cc5ccccc5[nH]4)c3)C2)cn1 (stereo unspecified)	-	78	0	0	0	-	0	-
COCCN1CCN(C(=O)c2ccc3oc(CCc4ccccc4)nc3c2)CC1	-	0	0	0	0	-	-	-
Cn1cnnc1SCC(=O)Nc1ncc([N+](=O)[O-])s1	-	0	0	0	0	-	-	-
Cc1ccc(NC(=O)Nc2cccc([N+](=O)[O-])c2)cc1F	0	57.3	0	0	0	0	44.0	45.1
O=C(Sc1nnc(-c2ccccc2)o1)N1c2ccccc2Sc2ccccc21	-	60	0	0	0	0	0	-
COc1cc(C2C=C(c3cccs3)Nc3ncnn32)cc(OC)c1OC (stereo unspecified)	0	-	-	-	0	0	-	-
